Converted amounts (≈) assume the structure as drawn.
Tests used:
[1] = Selectivity index, ratio of EC50 for toxicity in human BEAS2B cells to MIC50 for antifungal activity against ITC and FLC-susceptible Candida albicans ATCC MYA-2876; format: cell-based; details: BEAS-2B cells, read-out: Selectivity Index
In short: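 Ratio of the compound's EC50 against BEAS-2B cells to its MIC against the named C. albicans strain. […] For C. albicans strains other than ATCC 10231, trailing growth meant MIC-2 was taken, meaning 50% growth inhibition.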

[2] = Selectivity index, ratio of […] for toxicity in human BEAS2B cells to MIC50 for antifungal activity against Aspergillus nidulans ATCC 38163; format: cell-based; details: BEAS-2B cells, read-out: Selectivity Index
[3] = tested on: Aspergillus terreus; assay: Antifungal activity against Aspergillus terreus ATCC MYA-3633 incubated for 48 hrs by CLSI M38-A2 protocol based method; format: functional; details: ATCC MYA-3633, 48 h, read-out: MIC100
[4] = Hemolytic activity in mouse erythrocytes assessed as hemolysis level at 15.6 ug/ml incubated for 1 hr at 37 degC; format: ADME, cell-based, Erythrocyte; details: read-out: Activity
In short: (§1)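 Mouse erythrocytes incubated 1 h at 37 °C with test agents over 1.95 to 125 µg/mL. Percent lysis is read for each concentration.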

[5] = Selectivity index, ratio of EC50 for toxicity in human A549 cells to MIC50 for antifungal activity against Candida albicans ATCC 64124; format: cell-based; details: read-out: Selectivity Index
In short: (§2)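 Selectivity index is the EC50 against the mammalian line (A549 or BEAS-2B) divided by the MIC against the given fungal strain.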

[6] = tested on: Aspergillus flavus; assay: Antifungal activity against Aspergillus flavus ATCC MYA-3631 incubated for 48 hrs by CLSI M38-A2 protocol based method; format: functional; details: ATCC MYA-3631, 48 h, read-out: MIC100
[7] = Selectivity index, ratio of […] for toxicity in human A549 cells to MIC50 for antifungal activity against Aspergillus terreus ATCC MYA-3633; format: cell-based; details: read-out: Selectivity Index
[8] = tested on: Nakaseomyces glabratus; assay: Antifungal activity against Candida glabrata ATCC 2001 incubated for 48 hrs by modified CLSI M27-A3 protocol based method; format: functional; details: ATCC 2001, 48 h
[9] = tested on: Candida albicans; assay: Antifungal activity against ITC and FLC-susceptible Candida albicans ATCC MYA-2876 incubated for 48 hrs by modified CLSI M27-A3 protocol based method; format: functional; details: ATCC MYA-2876, 48 h
In short: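 Because these Candida strains show trailing growth, MIC-2 was read, meaning 50% growth inhibition. Caspofungin and voriconazole were tested here; other controls came from earlier work.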

[10] = Selectivity index, ratio of EC50 for toxicity in human A549 cells to MIC50 for antifungal activity against ITC and FLC-resistant Candida albicans ATCC MYA-1003; format: cell-based; details: read-out: Selectivity Index; in short: as §2
[11] = Hemolytic activity in mouse erythrocytes assessed as hemolysis level at 3.9 ug/ml incubated for 1 hr at 37 degC; format: ADME, cell-based, Erythrocyte; details: read-out: Activity; in short: as §1
[12] = tested on: Aspergillus nidulans; assay: Antifungal activity against Aspergillus nidulans ATCC 38163 incubated for 48 hrs by CLSI M38-A2 protocol based method; format: functional; details: ATCC 38163, 48 h, read-out: MIC100
[13] = Toxicity in human BEAS2B cells assessed as reduction in cell viability incubated for 24 hrs by resazurin dye based assay; details: BEAS-2B cells
In short: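 Toxicity tested in the nucleated lines A549 and BEAS-2B to give EC50 values. Selectivity index is EC50 against the mammalian line divided by the MIC against a given fungal strain.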

[14] = Selectivity index, ratio of EC50 for toxicity in human A549 cells to MIC50 for antifungal activity against ITC and FLC-resistant Candida albicans ATCC 1237; format: cell-based; details: read-out: Selectivity Index; in short: as §2
[15] = Selectivity index, ratio of EC50 for toxicity in human A549 cells to MIC50 for antifungal activity against ITC and FLC-susceptible Candida albicans ATCC MYA-2876; format: cell-based; details: read-out: Selectivity Index; in short: as §2
[16] = tested on: Candida albicans; assay: Antifungal activity against ITC and FLC-resistant Candida albicans ATCC MYA-90819 incubated for 48 hrs by modified CLSI M27-A3 protocol based method; format: functional; details: ATCC MYA-90819, 48 h
[17] = tested on: A549; assay: Toxicity in human A549 cells assessed as cell viability at 15.6 ug/ml incubated for 24 hrs by resazurin dye based assay; details: a549, 24 h
[18] = tested on: BEAS-2B; assay: Toxicity in human BEAS2B cells assessed as cell viability at 15.6 ug/ml incubated for 24 hrs by resazurin dye based assay

SMILES | selectivity ratio [1] | selectivity ratio [2] | MIC [3] [µM] | hemolysis at 1 h, 15.6 ug/ml [4] [%] | selectivity ratio [5] | MIC [6] [µM] | selectivity ratio [7] | MIC50 [8] [µM] | MIC50 [9] [µM] | selectivity ratio [10] | hemolysis at 1 h, 3.9 ug/ml [11] [%] | MIC [12] [µM] | EC50 at 24 h [13] [µg/mL] | selectivity ratio [14] | selectivity ratio [15] | MIC50 [16] [µM] | viability [17] [%] | viability [18] [%]
CCCCCCC(O)(Cn1cncn1)c1ccccc1F (configuration not stated) | 32 | 65 | 13.4 (≈ 3.9 µg/mL) | 0 | 1 | 53.5 to 107 (≈ 15.6 to 31.3 µg/mL) | 8 | 3.3 (≈ 0.962 µg/mL) | 3.3 (≈ 0.962 µg/mL) | 8 | 0 | 1.6 (≈ 0.466 µg/mL) | > 31.3 | 32 | 32 | 0.82 (≈ 0.239 µg/mL) | – | –
CCCCCC(O)(Cn1cncn1)c1ccc(Cl)cc1Cl (configuration not stated) | 32 | 65 | 11.9 (≈ 3.91 µg/mL) | 0 | 17 | 11.9 (≈ 3.91 µg/mL) | 8 | 5.9 (≈ 1.94 µg/mL) | 3 (≈ 0.985 µg/mL) | 34 | 0 | 1.5 (≈ 0.492 µg/mL) | > 31.3 | 17 | 34 | 5.9 (≈ 1.94 µg/mL) | > 85 | > 85
CCCCCC(O)(Cn1cncn1)c1ccc(F)cc1 (configuration not stated) | 4 | 8 | 113 (≈ 31.3 µg/mL) | – | 1 | > 113 | 1 | 28.1 (≈ 7.79 µg/mL) | 28.1 (≈ 7.79 µg/mL) | 1 | – | 14.1 (≈ 3.91 µg/mL) | 33 (≈ 119 µM) | 16 | 4 | 3.5 (≈ 0.971 µg/mL) | – | –
CCCCCC(O)(Cn1cncn1)c1ccccc1F (configuration not stated) | 32 | 65 | 14.1 (≈ 3.91 µg/mL) | 0 | 1 | 28.1 (≈ 7.79 µg/mL) | 9 | 3.5 (≈ 0.971 µg/mL) | 3.5 (≈ 0.971 µg/mL) | 9 | 0 | 1.7 (≈ 0.471 µg/mL) | > 31.3 | 38 | 38 | 1.7 (≈ 0.471 µg/mL) | – | –
CCCC(O)(Cn1cncn1)c1ccc(Cl)cc1Cl (configuration not stated) | 16 | 16 | 13 (≈ 3.9 µg/mL) | – | 8 | 52 (≈ 15.6 µg/mL) | 8 | 13 (≈ 3.9 µg/mL) | 6.5 (≈ 1.95 µg/mL) | 32 | – | 6.5 (≈ 1.95 µg/mL) | > 31.3 | 4 | 16 | 13 (≈ 3.9 µg/mL) | > 85 | > 85
CCCCC(O)(Cn1cncn1)c1ccc(Cl)cc1Cl (configuration not stated) [HEXACONAZOLE] | 16 | 130 | 3.1 (≈ 0.974 µg/mL) | 0 | 8 | 12.4 (≈ 3.9 µg/mL) | 32 | 12.4 (≈ 3.9 µg/mL) | 6.2 (≈ 1.95 µg/mL) | 32 | 0 | 0.76 (≈ 0.239 µg/mL) | > 31.3 | 4 | 16 | 6.2 (≈ 1.95 µg/mL) | > 85 | > 85
CCCCCC(O)(Cn1cncn1)c1ccc(Cl)cc1 (configuration not stated) | 2 | 4 | > 106 | – | 4 | > 106 | 1 | 13.3 (≈ 3.91 µg/mL) | 53.1 (≈ 15.6 µg/mL) | 16 | – | 26.5 (≈ 7.79 µg/mL) | > 31.3 | 8 | 2 | 6.6 (≈ 1.94 µg/mL) | – | –

Reference: ChEMBL document CHEMBL4265871, “Novel alkylated azoles as potent antifungals” (Eur J Med Chem, 2017)
